Experimental data reported in ChEMBL document CHEMBL4715918, “Syntheses and evaluation of acridone-naphthalimide derivatives for regulating oncogene PDGFR-β expression” (Bioorg Med Chem, 2021).
The source made the active and inactive calls. The rule behind the calls is not given here.

Key:
[1] = Binding affinity to FAM-labeled 5'-biotin-d [GCGTCCACCCTCCCTGCCCCGCCGCCCCCCCITCTCCCAGC]-3' i-motif DNA (unknown origin) by microscale thermophoresis assay
How it was run: (§1)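 Microscale thermophoresis with DNA held constant at 1 µM. Compound serially diluted 3:4 from 10 µM over 12 points. Samples run in standard glass capillaries with LED and laser power both at 20%. KD derived by fitting.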

Quadruplex DNA [2] = assay: Binding affinity to FAM-labeled 5'-biotin-d [GCTGGGAGAAGGGGGGGCGGCGGGGCAGGGAGGGTGGACGC]-3' G4-quadruplex DNA (unknown origin) by microscale thermophoresis assay; format: nucleic-acid assay; how it was run: as §1
[3] = Binding affinity to FAM-labeled 5'-biotin-d[TATAGCTATA-HEG-TATAGCTATA]- 3' duplex DNA (unknown origin) by microscale thermophoresis assay; how it was run: as §1
[4] = Binding affinity to 5'-biotin-d [GCGTCCACCCTCCCTGCCCCGCCGCCCCCCCITCTCCCAGC]-3' i-motif DNA (unknown origin) assessed as change in melting temperature at 10 uM by CD spectroscopy
How it was run: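 Oligomer 2 µM in BPES buffer pH 5.5, heated to 95 °C for 5 min, cooled slowly and held at 4 °C overnight. Ligand 10 µM. CD ellipticity followed at 288 nm from 25–95 °C (1 mm cuvette); Tm derived, ΔTm against DNA alone.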

Quadruplex DNA [5] = assay: Binding affinity to 5'-biotin-d [GCTGGGAGAAGGGGGGGCGGCGGGGCAGGGAGGGTGGACGC]-3' G4-quadruplex DNA (unknown origin) assessed as change in melting temperature at 10 uM by CD spectroscopy; format: nucleic-acid assay
How it was run: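 Oligomer 2 µM in Tris-HCl pH 7.4, annealed (95 °C for 5 min, slow cooling, 4 °C overnight). Ligand 10 µM. CD ellipticity followed at 263 nm over 25–95 °C; ΔTm taken against DNA alone.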

Quadruplex DNA [6] = assay: Binding affinity to 5'-FAM-GGGAGAAGGGGGGGCGGCGGGGCAGGGAGGGTGGAC-TAMRA-3' G4-quadruplex DNA (unknown origin) assessed as stabilization G4-quadruplex structure by measuring increase in I585/I518 ratio by FRET assay; format: nucleic-acid assay; details: dose 2-10 equiv
How it was run: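 FRET probe dual-labelled FAM/TAMRA, annealed, 10 µM in 10 mM Tris-HCl pH 7.4 with 10 mM KCl; compound added in equal volume. Emission 500–700 nm recorded, corrected for compound signal in the same buffer; I585/I518 ratio compared.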

[7] = Binding affinity to 5'-FAM-GCGTCCACCCTCCCTGCCCCGCCGCCCCCCCTTCTCCCAGC-TAMRA-3' i-motif DNA (unknown origin) assessed as unfolding i-motif structure by measuring reduction in I585/I518 ratio at 2 to 10 equiv by FRET assay; details: dose 2-10 equiv
How it was run: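 FRET probe dual-labelled FAM donor/TAMRA acceptor, annealed, 10 µM in 30 mM BPES buffer with 1 mM EDTA, 100 mM KCl; compound added in equal volume. Emission 500–700 nm recorded, corrected for compound signal in the same buffer; I585/I518 ratio compared. The i-motif forms at pH 6.2 and unfolds at pH 6.4.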

MCF7 = assay: Binding affinity to wild type PDGFRbeta promoter (unknown origin) in human MCF7 cells assessed as down regulation of PDGFRbeta mRNA expression at 1.25 to 20 uM after 12 hrs by RT-PCR analysis; format: cell-based; details: dose 1.25-20 µM

SMILES: C[n+]1ccc(-c2c3nc(c(-c4cc[n+](C)cc4)c4ccc([nH]4)c(-c4cc[n+](C)cc4)c4ccc([nH]4)c(-c4cc[n+](C)cc4)c4nc2C=C4)C=C3)cc1 [TMPYP4]
- Kd [1]: 463 µM
- Kd (Quadruplex DNA [2]): 3.96 µM
- Kd [3]: 1310 µM
- ΔTm [4]: 0.11 °C
- ΔTm (Quadruplex DNA [5]): > 20 °C
- Activity (Quadruplex DNA [6]): Dose-dependent effect
- Activity [7]: inactive
- Activity (MCF7): Dose-dependent effect
